ChEMBL document CHEMBL1141764, “Pentasaccharide glycosides from the roots of Ipomoea murucoides” (2005)
In brackets after ≈: the same amount, converted by molar mass. Activity calls are given as the source filed them. The rule behind the calls is not given here.

What was measured:
Format in all cases: functional
HCT-15 = experiment: Cytotoxicity against human HCT15 cells after 72 hrs; details: for EC50: HCT-15, 72 h, read-out: ED50 (the source's name)
In short: (§1)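 Cells kept in RPMI with 10% FBS at 37 °C, 5% CO2, humidified. Log-phase cells exposed in triplicate to 1.0-100 µg/mL for 72 h at 37 °C. Cell density read by protein analysis. ED50 (dose giving 50% inhibition of control growth) estimated from semilog plot of concentration (µg/mL) versus percent viable cells.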

UISO-SQC1 = experiment: (§2) Cytotoxicity against human UISO-SQC1 cells after 72 hrs; in short: as §1
OVCAR-5 = experiment: Cytotoxicity against human OVCAR5 cells after 72 hrs; details: OVCAR-5, 72 h, read-out: ED50 (the source's name); in short: as §1
[1] = as §2; details: UISO-SQC1, 72 h, read-out: ED50 (the source's name); in short: as §1

Row | Structure (SMILES) | Activity (HCT-15) | Activity (UISO-SQC1) | EC50 (OVCAR-5) [µg/mL] | EC50 (HCT-15) [µg/mL] | EC50 [1] [µg/mL]
1 | CCCCCCCCCCCC(=O)O[C@H]1[C@H](O[C@@H]2[C@@H](O)[C@H]3OC(=O)CCCCCCCCCC(CCCCC)O[C@@H]4O[C@H](C)[C@@H](O)[C@H](O)[C@H]4OC3O[C@H]2C)O[C@@H](C)[C@H](O[C@@H]2O[C@@H](C)[C@H](OC(C)=O)[C@@H](O)[C@H]2O[C@@H]2O[C@H](CO)[C@@H](O)[C@H](O)[C@H]2O)[C@H]1O (stereo not given in full) [MURUCIN 1] | inactive | inactive | 5 (≈ 4.08 µM) | – | –
2 | CCCCCCCCCCCC(=O)O[C@H]1[C@H](O[C@@H]2[C@@H](O)[C@H]3OC(=O)CCCCCCCCCC(CCCCC)O[C@@H]4O[C@H](C)[C@@H](O)[C@H](O)[C@H]4OC3O[C@H]2C)O[C@@H](C)[C@H](O[C@@H]2O[C@@H](C)[C@H](OC(=O)CC)[C@@H](O)[C@H]2O[C@@H]2O[C@H](CO)[C@@H](O)[C@H](O)[C@H]2O)[C@H]1O (stereo not given in full) [MURUCIN 2] | – | – | > 20 | > 20 | > 20
3 | CCCCCCCCCCCC(=O)O[C@H]1[C@H](O[C@@H]2[C@@H](O)[C@H]3OC(=O)CCCCCCCCCC(CCCCC)O[C@@H]4O[C@H](C)[C@@H](O)[C@H](O)[C@H]4OC3O[C@H]2C)O[C@@H](C)[C@H](O[C@@H]2O[C@@H](C)[C@H](OC(=O)CCC)[C@@H](O)[C@H]2O[C@@H]2O[C@H](CO)[C@@H](O)[C@H](O)[C@H]2O)[C@H]1O (stereo not given in full) [MURUCIN 3] | – | – | > 20 | > 20 | > 20
4 | CCCCCCCCCCCC(=O)O[C@H]1[C@H](O[C@@H]2[C@@H](O)[C@H]3OC(=O)CCCCCCCCCC(CCCCC)O[C@@H]4O[C@H](C)[C@@H](O)[C@H](O)[C@H]4OC3O[C@H]2C)O[C@@H](C)[C@H](O[C@@H]2O[C@@H](C)[C@H](OC(=O)C(C)CC)[C@@H](O)[C@H]2O[C@@H]2O[C@H](CO)[C@@H](O)[C@H](O)[C@H]2O)[C@H]1O (stereo not given in full) [MURUCIN 4] | – | – | > 20 | > 20 | > 20
5 | CCCCCCCCCCCC(=O)O[C@H]1[C@H](O[C@@H]2[C@@H](O)[C@H]3OC(=O)CCCCCCCCCC(CCCCC)O[C@@H]4O[C@H](C)[C@@H](O)[C@H](O)[C@H]4OC3O[C@H]2C)O[C@@H](C)[C@H](O[C@@H]2O[C@@H](C)[C@H](OC(=O)C(C)C(C)O)[C@@H](O)[C@H]2O[C@@H]2O[C@H](CO)[C@@H](O)[C@H](O)[C@H]2O)[C@H]1O (stereo not given in full) [MURUCIN 5] | – | – | > 20 | > 20 | > 20
